Bioassay records from PubChem.
XiGFP reactiv: X-chromosome reactivation activator | activation, % at 7.58 µM | XiGFP mouse fibroblasts, % GFP-positive cells imaging, 3 d; cells co-treated with 5-aza-dC sensitizer; scaled so ellipticine positive control = 100% | 360,000 compounds, 0.055% hits;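 active = mean normalized replicate activation at least 10% and every replicate at or above 10%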;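 also: 0% = median of on-plate neutral control wells and 100% = ellipticine 6 µM median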
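System: 68-5-11 XiGFP fibroblast line; Timing: 3 days compound exposure; Compound dosing: one concentration, pinned; Benchmarks: positive control ellipticine, 6 µM final; Buffer or medium: DMEM containing 5-aza-dC.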
FN deposition inh: fibronectin deposition inhibition; AH1F fibroblasts, Alexa488-fibronectin deposition fluorescence, overnight; inhibition, % at 12.6 µM; 350,000 compounds, 0.086% hits;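 active = mean inhibition across replicates of 30% or more, regardless of how many single replicates reach that level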;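 also: positive control wells lacked labelled fibronectin entirely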
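Assay system: AH1F fibroblasts assembling fluorescent fibronectin matrix; Amount: 10000 AH1F cells per well; Buffer or medium: DMEM, 2% serum; Probe or stimulus: Alexa488-fibronectin, 24 nM final in well; Doses: single compound dose, delivered by pin transfer; Incubation: 1 h adhesion, overnight exposure; Measured by: fluorescence 485/525 nm; Read-out: fibronectin deposition inhibition.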
ARNT TACC3 PPI: disruptors of human ARNT/TACC3 interaction | Q9Y6A5 | AlphaScreen His-ARNT PAS-B/GST-TACC3 binding, luminescence; TACC3 fragment carries E629A point mutation | inhibition, % at 9.99 µM | 390,000 compounds, 0.66% hits;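 active = mean inhibition of replicates at least 50% and at least half of replicates each reaching 50%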;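 also: 0% = complete ARNT plus TACC3 wells and 100% = ARNT alone without TACC3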
SIRT5 inh: sirtuin-5 (human) deacylase inhibition; inhibition, % at 15 µM; 330,000 compounds, 1.1% hits; AID 652115; Q9NXA8; Purified SirT5, succinyl-peptide AMC, trypsin-coupled fluorescence; in the data active = inhibition above about 15%
Target sequence (Q9NXA8 whole entry, looked up): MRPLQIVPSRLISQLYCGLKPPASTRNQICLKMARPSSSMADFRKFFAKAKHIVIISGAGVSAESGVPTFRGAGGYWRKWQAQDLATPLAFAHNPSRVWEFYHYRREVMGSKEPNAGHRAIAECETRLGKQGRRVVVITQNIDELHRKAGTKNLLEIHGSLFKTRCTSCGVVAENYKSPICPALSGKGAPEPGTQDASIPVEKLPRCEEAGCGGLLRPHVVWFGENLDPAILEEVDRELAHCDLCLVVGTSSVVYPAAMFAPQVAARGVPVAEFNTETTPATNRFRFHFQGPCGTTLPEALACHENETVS
FGF22 binding: binders of recombinant human FGF22 by thermal shift; SYPRO orange fluorescence; percent of sucrose octasulfate shift, DMSO zero; 340,000 compounds, 1.5% hits; activity (Tm shift, normalised), % at 9.99 µM; AID 651658;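 active = mean Tm shift, scaled 0 neutral to 100 positive control, at about 1.3% or above, every replicate too, limit read from the data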
Target sequence (Q9HCT0 whole entry, looked up): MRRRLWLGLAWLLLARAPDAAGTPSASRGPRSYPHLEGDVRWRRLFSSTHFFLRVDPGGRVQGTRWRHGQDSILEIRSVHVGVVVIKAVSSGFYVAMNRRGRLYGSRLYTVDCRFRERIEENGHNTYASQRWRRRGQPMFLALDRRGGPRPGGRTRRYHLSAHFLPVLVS
DENV2 CPE rescue: DENV2-induced cell death inhibition; DENV2-infected cells, cytopathic effect rescue, plate reader; CPE inhibition, % at 9.99 µM; 350,000 compounds, 1.7% hits; in the data active = CPE inhibition above about 20%, passing the limit was not always enough; tested in BHK-21 cells;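 also: 0% = median of neutral control wells and 100% = median of positive control wells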
Starred values were filed as active, the others as inactive; ? = inconclusive; · = no result given; ! = a repeat was not active. Rows were chosen to be rich in hits. Some 3.8% of all compounds tested hit in one or more screens of this group.

SMILES	XiGFP reactiv	FN deposition inh	ARNT TACC3 PPI	SIRT5 inh	FGF22 binding	DENV2 CPE rescue
C[C@H](CO)N1C[C@H](C)[C@H](CN(C)C(=O)CCC(F)(F)F)OCCCC[C@H](C)Oc2ccc(NC(=O)c3ccncc3)cc2C1=O	-1	·	-4	·	0	-16
COc1ccc(C(CC(=O)O)N2Cc3ccccc3C2=O)cc1 (configuration not stated)	0	-8	6	-2	0	?
O=C(CSc1n[nH]c(=O)n1C1CC1)Nc1ccc(Cl)c(Cl)c1	0	8	43	-4	0	-2
CCC(NC(=O)CCc1c(C)c2cc3c(-c4ccccc4)coc3cc2oc1=O)C(=O)O (configuration not stated)	0	-20	27	-13	0	-4
CC(C)COC(=O)CNc1n[nH]c(=S)[nH]c1=O	·	·	4	2	0	5
C[C@H](O)[C@@H]1CN2CCc3c([nH]c4ccccc34)[C@@H]2C[C@@H]1N(C)C(=O)Nc1ccc(Br)cc1	·	-4	·	2	0	9
C[C@@H]1CCCCO[C@H](CN(C)CC2CCCCC2)[C@@H](C)CN([C@H](C)CO)C(=O)c2cc(NC(=O)CCCCCC(=O)Nc3ccccc3N)ccc2O1	0	·	·	·	·	·
CCCCN(C=O)c1c(CC)nc2ccc(C(=O)N3CCCCC3)cn12	0	-2	·	44*	0	-1
CCc1nc2sccc2c(=O)[nH]1	0	5	0	0	44*	0
C[C@@H]1C(=O)N[C@@H](c2ccc3c(c2)OCO3)CC=CC[C@H](C)Oc2ccccc2C(=O)N1C (mixture of isomers)	0	-4	·	·	·	·
COc1cc(/C=C/C(=O)Nc2nnc(CC(C)(C)C)s2)cc(OC)c1OC	0	-11	-6	-8	0	100*
CCS(=O)(=O)N1CC2(C1)[C@H](c1ccccc1)[C@@H](CO)N2C(=O)C1CC1	0	·	·	-1	0	23*
CC(C)c1cn(CC[C@@H]2CC[C@H](N)[C@@H](CO)O2)nn1	0	-12	-4	-3	0	-2
O=C(c1cccnc1)N1CC2(C1)[C@H](c1ccccc1)[C@H](CO)N2C(=O)C1CCC1	0	·	·	1	0	44*
CCC(C)C(=O)Nc1nnc(SCC(=O)Nc2ccccc2F)s1 (configuration not stated)	0	-2	·	-2	44*	1
Clc1ccccc1-c1cc2nc(NCCCn3ccnc3)ccn2n1	0	11	·	·	0	32*
COc1ccc(NC(=O)Nc2cccc3c2O[C@@H](CN(C)S(=O)(=O)c2cccs2)[C@H](C)CN([C@@H](C)CO)C3=O)cc1	0	7	-1	-1	0	-13
CO[C@H]1CN(C)C(=O)c2cc(NC(=O)c3cnccn3)ccc2OC[C@H](C)N(C)C[C@@H]1C	0	-10	7	-5	0	-1
CCCC[C@@H]1CNC(=O)C(=O)N1CCCCC1CCCCC1	0	-10	·	·	0	42*
CCOc1ccccc1C(=O)NC(C(=O)N(C)c1c(N)n(Cc2ccccc2)c(=O)[nH]c1=O)C(C)C (configuration not stated)	0	2	·	17*	0	0
COc1ccc(NC(=O)CSc2nn3c(=O)c(C)nnc3s2)cc1	0	·	61*	1	0	-8
Cc1cc(C)cc(NC(=O)CSc2nnc(Cn3c(=O)sc4ccccc43)n2C)c1	0	4	-6	·	43*	-4
C[C@@H]1CCCCO[C@H](CN(C)CC2CCCCC2)[C@H](C)CN([C@H](C)CO)C(=O)c2cc(NC(=O)Nc3ccccc3)ccc2O1	0	12	8	6	0	-1
COc1cc(N2C(=O)C=CC2=O)c(OC)cc1Cl	0	35*	3	·	0	12
CO[C@H]1CN(C)C(=O)c2cc(NC(=O)NC3CCCCC3)ccc2OC[C@H](C)N(CCc2ccccc2)C[C@@H]1C	0	-5	7	25*	0	3
SMILES	XiGFP reactiv	FN deposition inh	ARNT TACC3 PPI	SIRT5 inh	FGF22 binding	DENV2 CPE rescue
Oc1ccc(C[C@H]2CN([C@@H](Cc3ccccc3)CN3CCC[C@@H]3CN3C(=S)NC[C@@H]3Cc3ccccc3)C(=S)N2CC2CCCCC2)cc1	0	·	·	·	0	-5
O=C(C1CC1)N1CC[C@@H]2[C@@H](CO)Nc3ccc(C#Cc4ccc(F)cc4)cc3[C@@H]21	0	1	-1	·	0	3
CC(C)C#Cc1ccc([C@H]2[C@H](CO)N3CCCCN(CC4CC4)C[C@@H]23)cc1	0	·	4	-1	0	26*
Cc1ccc(S(=O)(=O)NNC(=S)Nc2cccc(C)c2C)cc1	0	-7	-3	-8	0	4
C[C@@H]1CCn2cc(nn2)COC[C@@H](Cc2ccccc2)NC1=O	0	4	·	0	0	-4
COc1cccc(S(=O)(=O)N2C[C@@H](O)COC[C@@H]3O[C@@H](CC(=O)N4CCN(C)CC4)CC[C@H]32)c1	0	0	-6	-2	0	-14
CN(Cc1ccccc1)c1ccc(C(CC(N)=O)NC(=O)Cc2ccc(Br)cc2)cc1[N+](=O)[O-] (configuration not stated)	-1	15	-4	·	0	136*
CNC(=O)C[C@@H]1CC[C@H]2[C@@H](COc3ccc(NC(=O)Nc4ccc(C)cc4)cc3C(=O)N2C)O1	0	-4	2	-4	0	7
Cc1c(Cl)cccc1NC(=S)N1CCCCCC1	0	7	19	-2	0	5
C[C@H]1CN([C@@H](C)CO)C(=O)c2cc(NC(=O)CCC(F)(F)F)ccc2O[C@@H]1CN(C)S(C)(=O)=O	0	·	-7	2	0	21*
CC1(C)O[C@@H]2C[C@H]3[C@@H]4CCC5=CC(=O)C=C[C@]5(C)[C@@]4(F)[C@@H](O)C[C@]3(C)[C@]2(C(=O)CO)O1	0	-2	-4	3	0	?
Cc1c(Cl)c(C(=O)N2CCCCCC2)nn1C	0	3	·	-1	0	5
COc1ccc(C(=O)O)nc1C	0	5	-11	17*	0	2
